Results as given in ChEMBL document CHEMBL4765423, “Antikinetoplastid SAR study in 3-nitroimidazopyridine series: Identification of a novel non-genotoxic and potent anti-T. b. brucei hit-compound with improved pharmacokinetic properties” (Eur J Med Chem, 2020).

Assays:
[1] = Cytotoxicity against human HepG2 cells assessed as reduction in cell viability after 72 hrs by MTT assay; assay type: cell-based
How it was run: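 MTT was applied at 0.5 mg/mL for 2 h, formazan was dissolved in DMSO, and absorbance read at 570 nm with a 630 nm reference. Doxorubicin was the positive control. CC50 was taken from the dose-response curve, as the mean of three experiments.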

[2] = Selectivity index, ratio of CC50 for human HepG2 cells to EC50 for antileishmanial activity against Leishmania infantum MHOM/MA/67/ITMAP-263 axenic amastigotes; assay type: toxicity; conditions: read-out: Ratio CC50/EC50
[3] = system: Leishmania donovani; assay: Antileishmanial activity against Leishmania donovani MHOM/IN/00/DEVI promastigotes assessed as inhibition of parasitic metabolic activity measured after 72 hrs by MTT assay; assay type: functional, organism-based
How it was run: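 Log-phase promastigotes at 10⁶/mL were grown in Schneider's medium with 20% FCS at 27 °C. Compound was added from DMSO stock (final <0.5% v/v), in duplicate, for 72 h. Metabolic activity was read by MTT (4 h, 27 °C) and absorbance at 570 nm. EC50 came from non-linear dose-response regression, as the mean of ≥3 independent experiments.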

[4] = system: Trypanosoma brucei brucei; assay: Antitrypanosomal activity against bloodstream form Trypanosoma brucei brucei AnTat 1.9 trypomastigotes assessed as reduction in parasite viability incubated for 69 hrs by Alamar Blue dye based assay; assay type: functional, organism-based; conditions: AnTat 1.9, 69 h
How it was run: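 BSF parasites were cultured in MEM/Baltz medium with 20% heat-inactivated horse serum, mercaptoethanol, L-cysteine and bathocuproine, at 37 °C and 5% CO₂. Cells were seeded at 2000 parasites/100 µL with compound from DMSO, in duplicate, for 69 h. Alamar Blue was added for 5 h and fluorescence read (ex 530/em 590 nm). EC50 came from non-linear regression over three independent experiments.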

[5] = system: Leishmania infantum; assay: Antileishmanial activity against Leishmania infantum MHOM/MA/67/ITMAP-263 axenic amastigotes assessed as inhibition of parasitic metabolic activity incubated for 48 hrs by steady Glow reagent based luminescence assay; assay type: functional, organism-based; conditions: MHOM/MA/67/ITMAP-263, 48 h
How it was run: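 Luciferase-expressing promastigotes were acidified (pH 5.4, 24 h, 24 °C) and then held 24 h at 37 °C to give axenic amastigotes. These were used at 2×10⁶/mL with compound (DMSO <0.5%), in duplicate, for 48 h at 37 °C. Luciferase luminescence was read. EC50 came from non-linear regression, as the mean of three independent experiments.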

[6] = Electrochemical behavior of the compound assessed as redox potential corrected toward normal hydrogen electrode by cyclic voltammetry
[7] = Aqueous solubility of compound; assay type: physicochemical; conditions: buffer
[8] = Microsomal stability in CD-1 mouse liver microsomes assessed as half life in presence of NADP measured up to 40 mins by LC-MS analysis; assay type: ADME, Microsome
How it was run: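 Compound was incubated in duplicate with female CD-1 mouse microsomes at 37 °C in 50 mM phosphate, pH 7.4. An NADP-regenerating system was present (MgCl₂ 5 mM, NADP 1 mM, G6PDH 0.4 U/mL, G6P 5 mM).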

[9] = Selectivity index, ratio of CC50 for human HepG2 cells to EC50 for antileishmanial activity against Leishmania donovani MHOM/IN/00/DEVI promastigotes; assay type: toxicity; conditions: read-out: Ratio CC50/EC50
[10] = Selectivity index, ratio of CC50 for human HepG2 cells to EC50 for Trypanosoma brucei brucei trypomastigotes AnTat 1.9; assay type: toxicity; conditions: read-out: Ratio CC50/EC50
[11] = target: Albumin (Homo sapiens, UniProt P02768); assay: Binding affinity to human albumin incubated for 4 hrs by LC-MS analysis; assay type: ADME; conditions: read-out: PB (converted)
[12] = system: Leishmania donovani; assay: Antileishmanial activity against Leishmania donovani amastigotes infected in human THP1 cells assessed as reduction in parasite infection treated with compound at 24 hrs post infection and measured after 120 hrs by Giemsa staining-based assay; assay type: functional, organism-based; conditions: THP-1
How it was run: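 THP-1 cells were differentiated with PMA (50 ng/mL, 48 h). They were infected 10:1 with promastigotes acidified at pH 5.4, for 24 h. Compound was added (DMSO <0.5%), in duplicate, and cells were incubated 120 h at 37 °C, 5% CO₂. Cells were methanol-fixed and Giemsa-stained, and ≥200 cells were counted for % infected macrophages. IC50 came from regression, as the mean of ≥3 experiments.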

[13] = Permeability of the compound in pH 7.4 Prisma HT buffer at 100 uM incubated for 4 hrs by PAMPA-BBB assay method

Sequence of Albumin (P02768 whole entry): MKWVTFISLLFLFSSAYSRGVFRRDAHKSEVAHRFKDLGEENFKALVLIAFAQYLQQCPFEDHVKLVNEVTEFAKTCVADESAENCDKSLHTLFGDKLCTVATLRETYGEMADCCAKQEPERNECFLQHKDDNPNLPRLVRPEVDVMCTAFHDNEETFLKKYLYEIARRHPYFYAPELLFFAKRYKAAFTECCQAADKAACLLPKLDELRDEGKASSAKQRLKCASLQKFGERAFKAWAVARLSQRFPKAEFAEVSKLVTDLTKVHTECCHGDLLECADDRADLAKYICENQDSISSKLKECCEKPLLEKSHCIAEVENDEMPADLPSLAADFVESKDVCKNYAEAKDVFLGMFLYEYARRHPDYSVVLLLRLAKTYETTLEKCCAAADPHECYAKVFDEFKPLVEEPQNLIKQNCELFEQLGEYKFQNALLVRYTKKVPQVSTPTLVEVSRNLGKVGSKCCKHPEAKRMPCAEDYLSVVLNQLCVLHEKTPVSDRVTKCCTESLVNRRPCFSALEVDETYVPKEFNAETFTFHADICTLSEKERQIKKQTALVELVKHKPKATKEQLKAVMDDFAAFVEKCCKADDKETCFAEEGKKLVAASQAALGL

| SMILES | CC50 at 72 h [1] [µM] | selectivity ratio [2] | EC50 [3] [nM] | EC50 [4] [nM] | EC50 [5] [µM] | Activity [6] [V] | solubility [7] | half-life [8] [min] | selectivity ratio [9] | selectivity ratio [10] | fraction unbound at 4 h [11] | EC50 [12] [µM] | Papp at 4 h, 100 µM [13] [×10⁻⁶ cm/s] |
| --- | --- | --- | --- | --- | --- | --- | --- | --- | --- | --- | --- | --- | --- |
| Cc1nc2c(Br)cc(Cl)cn2c1[N+](=O)[O-] | > 125 | > 3.9 | > 12500 | > 50000 | 32.1 | – | – | – | – | – | – | – | – |
| CC1CS(=O)(=O)CCN1/N=C/c1ccc([N+](=O)[O-])o1 (stereo unspecified) [NIFURTIMOX] | – | – | – | – | – | -0.61 | – | – | – | – | – | – | – |
| COc1ccc(Nc2cc(Cl)cn3c([N+](=O)[O-])c(CS(=O)(=O)c4ccccc4)nc23)cc1 | > 3.9 | – | – | – | – | – | Insoluble | – | – | – | – | – | – |
| CS(=O)(=O)Cc1nc2c(Sc3ccc(Cl)cc3)cc(Cl)cn2c1[N+](=O)[O-] | > 31.2 | > 3 | 1200 | 67 | 10.3 | – | – | 12 | > 26 | > 466 | 0.011 | – | – |
| O=[N+]([O-])c1c(CS(=O)(=O)c2ccccc2)nc2c([Se]c3ccc(Cl)cc3)cc(Cl)cn12 | > 7.8 | > 8.7 | 700 | 300 | 0.9 | – | Insoluble | – | > 11.1 | > 26 | – | – | – |
| O=[N+]([O-])c1c(CS(=O)(=O)c2cccnc2)nc2c(Br)cc(Cl)cn12 | > 62.5 | > 0.8 | 800 | 25 | 77.8 | – | Soluble | 27 | > 78 | > 2500 | 0.13 | – | – |
| O=[N+]([O-])c1cnc2c(Sc3ccc(Cl)cc3)cc(Cl)cn12 | > 7.8 | – | 2500 | 85 | – | -0.74 | Insoluble | – | > 3.1 | > 92.8 | – | – | – |
| CSc1ccc(OCc2ncc([N+](=O)[O-])n2C)cc1 [FEXINIDAZOLE] | – | – | – | – | – | -0.83 | – | – | – | – | – | – | – |
| O=[N+]([O-])c1c(CS(=O)(=O)C2CCCCC2)nc2c(Sc3ccc(Cl)cc3)cc(Cl)cn12 | > 31.2 | > 19.5 | 1900 | 1500 | 1.6 | – | – | – | > 16.4 | > 20.8 | – | > 10 | – |
| O=[N+]([O-])c1c(CS(=O)(=O)c2ccccc2)nc2c(Br)cc(C(F)(F)F)cn12 | > 15.6 | – | 6200 | 4000 | > 3.1 | -0.6 | – | – | > 2.5 | > 3.9 | – | – | – |
| O=[N+]([O-])c1cnc2c(Br)cc(Cl)cn12 | 16.2 | 1 | 9300 | 400 | 15.9 | – | – | – | 1.7 | 40.5 | – | – | – |
| O=[N+]([O-])c1c(CO)nc2c(Br)cc(Cl)cn12 | > 125 | > 5.4 | > 12500 | > 50000 | 46.3 | – | – | – | – | – | – | – | – |
| O=[N+]([O-])c1c(CS(=O)(=O)c2cccnc2)nc2c(Sc3ccc(Cl)cc3)cc(Cl)cn12 | > 31.2 | > 39 | 500 | 1200 | 0.8 | – | – | – | > 62.4 | > 26 | – | > 10 | – |
| Cc1cc(Br)c2nc(CS(=O)(=O)c3ccccc3)c([N+](=O)[O-])n2c1 | > 31.2 | – | 5600 | 1200 | > 3.1 | -0.76 | – | – | > 5.6 | > 26 | – | – | – |
| C[C@@H]1[C@H](O)[C@@H](C)/C=C/C=C/C=C/C=C/C=C/C=C/C=C/[C@H](O[C@@H]2O[C@H](C)[C@@H](O)[C@H](N)[C@@H]2O)C[C@@H]2O[C@](O)(C[C@@H](O)C[C@@H](O)[C@H](O)CC[C@@H](O)C[C@@H](O)CC(=O)O[C@H]1C)C[C@H](O)[C@H]2C(=O)O [AMPHOTERICIN B] | – | – | – | – | 0.06 | – | – | – | – | – | – | – | – |
| Cc1cc(Sc2ccc(Cl)cc2)c2nc(CS(=O)(=O)c3ccccc3)c([N+](=O)[O-])n2c1 | > 62.5 | 12.5 | 2600 | 1800 | 5 | -0.76 | – | – | > 24 | > 34.7 | – | – | – |
| Cn1c(=O)c2[nH]cnc2n(C)c1=O.O [THEOPHYLLINE] | – | – | – | – | – | – | – | – | – | – | – | – | 0.47 |
| O=[N+]([O-])c1c(CS(=O)(=O)c2ccccc2)nc2c(Sc3ccc(Cl)cc3)cc(C(F)(F)F)cn12 | > 7.8 | – | 1900 | 170 | – | -0.58 | – | – | > 4.1 | > 45.9 | – | – | – |
| CSCc1nc2c(Br)cc(Cl)cn2c1[N+](=O)[O-] | > 15.6 | – | – | 2200 | – | – | Insoluble | – | – | > 7.1 | – | – | – |
| O=[N+]([O-])c1c(CS(=O)(=O)c2ccccc2)nc2c(Nc3ccc(Cl)cc3)cc(Cl)cn12 | > 3.9 | – | – | – | – | – | Insoluble | – | – | – | – | – | – |
| O=[N+]([O-])c1c(CSc2ccccc2)nc2c(Br)cc(Cl)cn12 | > 31.2 | > 1.8 | > 12500 | > 50000 | 17.8 | -0.7 | – | – | – | – | – | – | – |
| Cc1nc2c(Sc3ccc(Cl)cc3)cc(Cl)cn2c1[N+](=O)[O-] | > 7.8 | – | > 12500 | – | – | -0.79 | – | – | – | – | – | – | – |
| O=[N+]([O-])c1c(CS(=O)(=O)c2ccccc2)nc2c(Nc3ccccc3)cc(Cl)cn12 | > 3.9 | – | – | – | – | -0.69 | Insoluble | – | – | – | – | – | – |
| CS(=O)(=O)Cc1nc2c(Br)cc(Cl)cn2c1N | > 125 | – | > 12500 | 7200 | > 100 | – | – | – | – | – | – | – | – |
| O=[N+]([O-])c1c(CSc2ccccc2)nc2c(Sc3ccc(Cl)cc3)cc(Cl)cn12 | > 15.6 | – | 7400 | > 50000 | – | -0.72 | – | – | > 2.1 | – | – | – | – |
| O=[N+]([O-])c1c(CS(=O)(=O)C2CCCCC2)nc2c(Br)cc(Cl)cn12 | > 15.6 | – | 900 | 500 | > 100 | – | – | – | > 17.3 | > 31.2 | – | – | – |
| O=[N+]([O-])c1c(CO)nc2c(Sc3ccc(Cl)cc3)cc(Cl)cn12 | > 15.6 | > 2 | 4000 | > 50000 | 7.9 | – | – | – | > 3.9 | – | – | – | – |
| C[S+]([O-])Cc1nc2c(Br)cc(Cl)cn2c1[N+](=O)[O-] (stereo unspecified) | 51.4 | – | – | 20 | – | – | – | – | – | 2570 | – | – | – |
| O=[N+]([O-])c1c(CS(=O)(=O)c2ccccc2)nc2c(Br)cc(Cl)cn12 | – | – | – | – | – | -0.65 | – | 12 | – | – | 0.035 | – | – |
